According to ChEMBL document CHEMBL4689842, “EUbOPEN Chemogenomics Library wave 1” (2021):

System: U2OS
Assay: Multiplex assay against U2OS
Format: toxicity, cell-based
Conditions: human
In short: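 On a CQ1 microscope at 37°C and 5% CO2, live cells were imaged after compound addition. They had been stained at seeding with Hoechst33342, BioTracker Green Microtubule Cytoskeleton Dye, MitoTracker Red and Annexin V Alexa Fluor 680. CellPathfinder machine-learning gating assigned cells to Hoechst high-intensity objects or normal cells, normal cells to healthy, pyknosed or fragmented nuclei, and pyknosed cells to mitotic or apoptotic. Tubulin, mitochondrial-mass and membrane-permeability phenotypes are per cents of healthy-nucleus cells.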

[1] = 12 h, 1 µM, compound concentration 1 uM, replicate 1
[2] = 12 h, 1 µM, compound concentration 1 uM, replicate 2
[3] = 12 h, 10 µM, compound concentration 10 uM, replicate 1
[4] = 12 h, 10 µM, compound concentration 10 uM, replicate 2
[5] = 24 h, 1 µM, compound concentration 1 uM, replicate 1
[6] = 24 h, 1 µM, compound concentration 1 uM, replicate 2
[7] = 24 h, 10 µM, compound concentration 10 uM, replicate 1
[8] = 24 h, 10 µM, compound concentration 10 uM, replicate 2
[9] = 48 h, 1 µM, compound concentration 1 uM, replicate 1
[10] = 48 h, 1 µM, compound concentration 1 uM, replicate 2
[11] = 48 h, 10 µM, compound concentration 10 uM, replicate 1
[12] = 48 h, 10 µM, compound concentration 10 uM, replicate 2

Nc1nc2c(c(N3CCNCC3)n1)CCC1=C2[C@@H]2CCCC[C@@H]2O1
Population Apoptotic (%) [1]: 34% | Population Fragmented Nuclei (%) [1]: 14% | Population Healthy Nuclei (%) [1]: 66% | Population Hoechst High Intensity Objects (%) [1]: 7% | Population Membrane Permeable-Phenotype (%) [1]: 4% | Population Mitochondria Different-Phenotype (%) [1]: 9% | Population Mitotic Cells (%) [1]: 65% | Population Normal (%) [1]: 92% | Population Tubulin-Different-Phenotype (%) [1]: 7% | Total Cell Count [1]: 167 | Population Apoptotic (%) [2]: 0% | Population Fragmented Nuclei (%) [2]: 20% | Population Healthy Nuclei (%) [2]: 61% | Population Hoechst High Intensity Objects (%) [2]: 15% | Population Membrane Permeable-Phenotype (%) [2]: 8% | Population Mitochondria Different-Phenotype (%) [2]: 27% | Population Mitotic Cells (%) [2]: 100% | Population Normal (%) [2]: 84% | Population Pyknosed Nuclei (%) [2]: 18% | Population Tubulin-Different-Phenotype (%) [2]: 21% | Total Cell Count [2]: 71 | Population Apoptotic (%) [3]: 26% | Population Fragmented Nuclei (%) [3]: 13% | Population Healthy Nuclei (%) [3]: 62% | Population Hoechst High Intensity Objects (%) [3]: 9% | Population Membrane Permeable-Phenotype (%) [3]: 11% | Population Mitochondria Different-Phenotype (%) [3]: 88% | Population Mitotic Cells (%) [3]: 73% | Population Normal (%) [3]: 90% | Population Pyknosed Nuclei (%) [3]: 24% | Population Tubulin-Different-Phenotype (%) [3]: 93% | Total Cell Count [3]: 135 | Population Apoptotic (%) [4]: 27% | Population Fragmented Nuclei (%) [4]: 9% | Population Healthy Nuclei (%) [4]: 68% | Population Hoechst High Intensity Objects (%) [4]: 3% | Population Membrane Permeable-Phenotype (%) [4]: 25% | Population Mitochondria Different-Phenotype (%) [4]: 87% | Population Mitotic Cells (%) [4]: 72% | Population Normal (%) [4]: 96% | Population Pyknosed Nuclei (%) [4]: 21% | Population Tubulin-Different-Phenotype (%) [4]: 92% | Total Cell Count [4]: 106 | Population Apoptotic (%) [5]: 39% | Population Fragmented Nuclei (%) [5]: 15% | Population Healthy Nuclei (%) [5]: 65% | Population Hoechst High Intensity Objects (%) [5]: 4% | Population Membrane Permeable-Phenotype (%) [5]: 7% | Population Mitochondria Different-Phenotype (%) [5]: 4% | Population Mitotic Cells (%) [5]: 60% | Population Normal (%) [5]: 95% | Population Pyknosed Nuclei (%) [5]: 19% | Population Tubulin-Different-Phenotype (%) [5]: 3% | Total Cell Count [5]: 203 | Population Apoptotic (%) [6]: 20% | Population Fragmented Nuclei (%) [6]: 22% | Population Healthy Nuclei (%) [6]: 57% | Population Hoechst High Intensity Objects (%) [6]: 8% | Population Membrane Permeable-Phenotype (%) [6]: 6% | Population Mitochondria Different-Phenotype (%) [6]: 20% | Population Mitotic Cells (%) [6]: 80% | Population Normal (%) [6]: 91% | Population Pyknosed Nuclei (%) [6]: 20% | Population Tubulin-Different-Phenotype (%) [6]: 16% | Total Cell Count [6]: 82 | Population Apoptotic (%) [7]: 40% | Population Fragmented Nuclei (%) [7]: 11% | Population Healthy Nuclei (%) [7]: 45% | Population Hoechst High Intensity Objects (%) [7]: 14% | Population Membrane Permeable-Phenotype (%) [7]: 16% | Population Mitochondria Different-Phenotype (%) [7]: 85% | Population Mitotic Cells (%) [7]: 59% | Population Normal (%) [7]: 85% | Population Pyknosed Nuclei (%) [7]: 43% | Population Tubulin-Different-Phenotype (%) [7]: 75% | Total Cell Count [7]: 140 | Population Apoptotic (%) [8]: 33% | Population Fragmented Nuclei (%) [8]: 8% | Population Healthy Nuclei (%) [8]: 46% | Population Hoechst High Intensity Objects (%) [8]: 2% | Population Membrane Permeable-Phenotype (%) [8]: 22% | Population Mitochondria Different-Phenotype (%) [8]: 79% | Population Mitotic Cells (%) [8]: 66% | Population Normal (%) [8]: 97% | Population Pyknosed Nuclei (%) [8]: 45% | Population Tubulin-Different-Phenotype (%) [8]: 69% | Total Cell Count [8]: 109 | Population Apoptotic (%) [9]: 31% | Population Fragmented Nuclei (%) [9]: 8% | Population Healthy Nuclei (%) [9]: 78% | Population Hoechst High Intensity Objects (%) [9]: 5% | Population Membrane Permeable-Phenotype (%) [9]: 3% | Population Mitochondria Different-Phenotype (%) [9]: 5% | Population Mitotic Cells (%) [9]: 68% | Population Normal (%) [9]: 94% | Population Pyknosed Nuclei (%) [9]: 13% | Population Tubulin-Different-Phenotype (%) [9]: 5% | Total Cell Count [9]: 299 | Population Apoptotic (%) [10]: 40% | Population Fragmented Nuclei (%) [10]: 19% | Population Healthy Nuclei (%) [10]: 65% | Population Hoechst High Intensity Objects (%) [10]: 9% | Population Membrane Permeable-Phenotype (%) [10]: 4% | Population Mitochondria Different-Phenotype (%) [10]: 17% | Population Mitotic Cells (%) [10]: 60% | Population Normal (%) [10]: 90% | Population Pyknosed Nuclei (%) [10]: 14% | Population Tubulin-Different-Phenotype (%) [10]: 13% | Total Cell Count [10]: 113 | Population Apoptotic (%) [11]: 62% | Population Fragmented Nuclei (%) [11]: 19% | Population Healthy Nuclei (%) [11]: 32% | Population Hoechst High Intensity Objects (%) [11]: 18% | Population Membrane Permeable-Phenotype (%) [11]: 8% | Population Mitochondria Different-Phenotype (%) [11]: 76% | Population Mitotic Cells (%) [11]: 37% | Population Normal (%) [11]: 81% | Population Pyknosed Nuclei (%) [11]: 48% | Population Tubulin-Different-Phenotype (%) [11]: 63% | Total Cell Count [11]: 175 | Population Apoptotic (%) [12]: 48% | Population Fragmented Nuclei (%) [12]: 9% | Population Healthy Nuclei (%) [12]: 40% | Population Hoechst High Intensity Objects (%) [12]: 12% | Population Membrane Permeable-Phenotype (%) [12]: 21% | Population Mitochondria Different-Phenotype (%) [12]: 78% | Population Mitotic Cells (%) [12]: 51% | Population Normal (%) [12]: 87% | Population Pyknosed Nuclei (%) [12]: 50% | Population Tubulin-Different-Phenotype (%) [12]: 53% | Total Cell Count [12]: 133
